Source: ChEMBL document CHEMBL5375965, “Discovery of New Broad-Spectrum Anti-Infectives for Eukaryotic Pathogens Using Bioorganometallic Chemistry” (J Med Chem, 2023)
Active and inactive are the calls of the source. No cut-off for these calls is given here.

Tests used:
[1] = tested on: Brugia pahangi; assay: Antinematodal activity against Brugia pahangi assessed as inhibition of worm motility at day 1 by worminator analysis; type: functional; details: time 1 day
Summary of the method: (§1)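 Single adult female worm per well in RPMI-1640 (25 mM HEPES, 2.0 g/L NaHCO₃, 5% heat-inactivated FBS, 1X antibiotic/antimycotic), 4 replicate wells, 6 days at 37°C, 5% CO₂. Motility recorded 60 s per plate on days 0, 1, 2, 3 and 6 as pixels displaced/s. Inhibition = (1 − treated MMU/mean 1% DMSO control MMU) × 100, floored at zero. IC₅₀ from 3- and 6-point dilutions.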

[2] = tested on: Candida albicans; assay: Antifungal activity against Candida albicans CAAL28 infected in BALB/c mouse candidiasis model assessed as animal survival pre-infected for 1 hr followed by compound addition at 10 mg/kg administered once daily for 3 days and measured on day 4 (reference value: 25%); type: functional; details: time 4 day
[3] = tested on: Brugia pahangi; assay: Antinematodal activity against Brugia pahangi assessed as inhibition of worm motility measured immediately by worminator analysis; type: functional; summary of the method: as §1
[4] = tested on: Trichuris muris; assay: Antinematodal activity against Trichuris muris assessed as inhibition of worm motility at day 5 by worminator analysis; type: functional; details: time 5 day
[5] = tested on: Trichuris muris; assay: Antinematodal activity against Trichuris muris assessed as inhibition of worm motility at day 1 by worminator analysis; type: functional
Summary of the method: as §1, with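 “Two” for “Single”, “worms” for “female worm”, “plate as pixels displaced/s” for “plate”, “6.” for “6 as pixels displaced/s.”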

[6] = tested on: Brugia pahangi; assay: Antinematodal activity against Brugia pahangi assessed as inhibition of worm motility at day 3 by worminator analysis; type: functional; details: time 3 day; summary of the method: as §1
[7] = tested on: Brugia pahangi; assay: Antinematodal activity against Brugia pahangi assessed as inhibition of worm motility at day 6 by worminator analysis; type: functional; details: time 6 day; summary of the method: as §1
[8] = tested on: Brugia pahangi; assay: Antinematodal activity against Brugia pahangi assessed as inhibition of worm motility at day 2 by worminator analysis; type: functional; details: time 2 day; summary of the method: as §1
[9] = tested on: Trichuris muris; assay: Antinematodal activity against Trichuris muris assessed as inhibition of worm motility measured immediately by worminator analysis; type: functional
Summary of the method: as §1, with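 “Two” for “Single”, “worms” for “female worm”, “plate as pixels displaced/s” for “plate”, “6.” for “6 as pixels displaced/s.”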

[10] = tested on: Candida albicans; assay: Antifungal activity against Candida albicans CAAL28 infected in BALB/c mouse candidiasis model administered once daily for 3 days; type: functional, organism-based; details: CAAL28, 72 h
[11] = tested on: Trichuris muris; assay: Antinematodal activity against Trichuris muris assessed as inhibition of worm motility at day 2 by worminator analysis; type: functional; details: time 2 day
Summary of the method: as §1, with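 “Two” for “Single”, “worms” for “female worm”, “plate as pixels displaced/s” for “plate”, “6.” for “6 as pixels displaced/s.”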

[12] = tested on: Trichuris muris; assay: Antinematodal activity against Trichuris muris assessed as inhibition of worm motility at day 6 by worminator analysis; type: functional; details: time 6 day
Summary of the method: as §1, with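 “Two” for “Single”, “worms” for “female worm”, “plate as pixels displaced/s” for “plate”, “6.” for “6 as pixels displaced/s.”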

[13] = tested on: Brugia pahangi; assay: Antinematodal activity against Brugia pahangi infected in mongolian jirds assessed as reduction in reproductive output at 10 mg/kg, po administered twice daily for 5 days; type: functional, organism-based; details: time 5.0 day
Summary of the method: (§2)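 Male jirds (5–7 weeks, 50–60 g) infected ip with 200 L3. Oral dosing in 5% glucose started 5 months post-infection; vehicle received 5% glucose. Necropsy 5 days after last dose (6 animals/treated group, 9 vehicle). Worms recovered and counted. Ex vivo MF release compared by Kruskal–Wallis/Dunn. Embryograms were scored blinded by hemocytometer, ≥200 stages per female, 6–9 females/group, and analysed by two-way ANOVA/Dunnett versus vehicle.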

[14] = tested on: Brugia pahangi; assay: Antinematodal activity against Brugia pahangi infected in mongolian jirds assessed as deformed embryos with punctate pre-infected for 5 months followed by compound addition at 10 mg/kg, po administered twice daily for 5 days; type: functional, organism-based; details: time 5.0 day
Summary of the method: (§3)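 Male jirds (5–7 weeks, 50–60 g) infected ip with 200 L3. At 5 months, dosed orally in 5% glucose; vehicle received 5% glucose. Necropsy 5 days after last dose. Adult females fixed in 2.5% glutaraldehyde/2% paraformaldehyde in 0.1 M cacodylate, Spurr-embedded, ultrathin sections contrasted with uranyl substitute and lead citrate, imaged by TEM.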

[15] = tested on: Brugia pahangi; assay: Antinematodal activity against Brugia pahangi infected in mongolian jirds assessed as embryos with mature lysosomes pre-infected for 5 months followed by compound addition at 10 mg/kg, po administered twice daily for 5 days; type: functional, organism-based; details: time 5.0 day; summary of the method: as §3
[16] = tested on: Brugia pahangi; assay: Antinematodal activity against Brugia pahangi by worminator analysis; type: functional, organism-based; summary of the method: as §1
[17] = tested on: Brugia pahangi; assay: Antinematodal activity against Brugia pahangi infected in mongolian jirds assessed as embryos with autophagolysosomes pre-infected for 5 months followed by compound addition at 10 mg/kg, po administered twice daily for 5 days; type: functional, organism-based; details: time 5.0 day; summary of the method: as §3
[18] = tested on: Trichuris muris; assay: Downregulation of fatty acid synthase expression in Trichuris muris at 100 uM incubated for 2 to 3 hrs; type: functional; details: time 2-3 hrs
Summary of the method: (§4)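 Adult female worms exposed in vitro to compound or 1% DMSO vehicle, then frozen at −80°C. RNA-seq reads aligned to the T. muris genome (PRJEB126, WBPS16) with STAR and counted per gene with featureCounts. Expression expressed as FPKM. Fold changes and significance relative to DMSO controls calculated with DESeq2.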

[19] = tested on: Trichuris muris; assay: Downregulation of Hippo gene expression in Trichuris muris at 100 uM incubated for 2 to 3 hrs; type: functional; details: time 2-3 hrs; summary of the method: as §4
[20] = tested on: Trichuris muris; assay: Downregulation of mitochondrial acyl carrier reductase expression in Trichuris muris at 100 uM incubated for 2 to 3 hrs; type: functional; details: time 2-3 hrs; summary of the method: as §4
[21] = tested on: Saccharomyces cerevisiae; assay: Antifungal activity against Saccharomyces cerevisiae harboring heterozygous YGR115C deletion mutant assessed as sensitivity by measuring ratio of control intensity to treatment intensity by chemogenomic screening analysis relative to control; type: functional
[22] = tested on: Brugia pahangi; assay: Antinematodal activity against Brugia pahangi infected in mongolian jirds assessed as reduction in number of microfilarial release at 10 mg/kg, po administered twice daily for 5 days; type: functional, organism-based; details: time 5.0 day; summary of the method: as §2
[23] = tested on: Saccharomyces cerevisiae; assay: Antifungal activity against Saccharomyces cerevisiae harboring heterozygous PMP1 deletion mutant assessed as sensitivity by measuring ratio of control intensity to treatment intensity by chemogenomic screening analysis relative to control; type: functional
[24] = tested on: Brugia pahangi; assay: Antinematodal activity against Brugia pahangi infected in mongolian jirds assessed as deformed embryos with globular material pre-infected for 5 months followed by compound addition at 10 mg/kg, po administered twice daily for 5 days; type: functional, organism-based; details: time 5.0 day; summary of the method: as §3
[25] = tested on: Trichuris muris; assay: Downregulation of mTOR gene expression in Trichuris muris at 100 uM incubated for 2 to 3 hrs; type: functional; details: time 2-3 hrs; summary of the method: as §4
[26] = tested on: Brugia pahangi; assay: Antinematodal activity against Brugia pahangi infected in mongolian jirds assessed as increase in number of deformed eggs at 10 mg/kg, po administered twice daily for 5 days; type: functional, organism-based; details: time 5.0 day; summary of the method: as §2
[27] = tested on: Trichuris muris; assay: Downregulation of Wnt gene expression in Trichuris muris at 100 uM incubated for 2 to 3 hrs; type: functional; details: time 2-3 hrs; summary of the method: as §4
[28] = tested on: Trichuris muris; assay: Antinematodal activity against Trichuris muris by worminator analysis; type: functional, organism-based
Summary of the method: as §1, with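 “Two” for “Single”, “worms” for “female worm”, “plate as pixels displaced/s” for “plate”, “6.” for “6 as pixels displaced/s.”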

[29] = tested on: Brugia pahangi; assay: Antinematodal activity against Brugia pahangi infected in mongolian jirds assessed as tissue damage in reproductive tracts pre-infected for 5 months followed by compound addition at 10 mg/kg, po administered twice daily for 5 days; type: functional, organism-based; details: time 5.0 day; summary of the method: as §3
[30] = tested on: Saccharomyces cerevisiae; assay: Antifungal activity against Saccharomyces cerevisiae harboring heterozygous RSC9 deletion mutant assessed as sensitivity by measuring ratio of control intensity to treatment intensity by chemogenomic screening analysis relative to control; type: functional
[31] = tested on: Brugia pahangi; assay: Antinematodal activity against Brugia pahangi infected in mongolian jirds assessed as deformed embryos with vacuolated spaces pre-infected for 5 months followed by compound addition at 10 mg/kg, po administered twice daily for 5 days; type: functional, organism-based; details: time 5.0 day; summary of the method: as §3
[32] = tested on: Brugia pahangi; assay: Antinematodal activity against Brugia pahangi infected in mongolian jirds assessed as reduction in number of eggs at 10 mg/kg, po administered twice daily for 5 days; type: functional, organism-based; details: time 5.0 day; summary of the method: as §2
[33] = tested on: Brugia pahangi; assay: Antinematodal activity against Brugia pahangi infected in mongolian jirds assessed as reduction in worm burden at 10 mg/kg, po administered twice daily for 5 days; type: functional, organism-based; details: time 5.0 day; summary of the method: as §2
[34] = tested on: Brugia pahangi; assay: Antinematodal activity against Brugia pahangi infected in mongolian jirds assessed as reduction in worm fecundity at 10 mg/kg, po administered twice daily for 5 days; type: functional, organism-based; details: time 5.0 day; summary of the method: as §2
[35] = tested on: Trichuris muris; assay: Downregulation of acyl-CoA synthetase expression in Trichuris muris at 100 uM incubated for 2 to 3 hrs; type: functional; details: time 2-3 hrs; summary of the method: as §4
[36] = tested on: Trichuris muris; assay: Downregulation of AMPK gene expression in Trichuris muris at 100 uM incubated for 2 to 3 hrs; type: functional; details: time 2-3 hrs; summary of the method: as §4
[37] = tested on: Saccharomyces cerevisiae; assay: Antifungal activity against Saccharomyces cerevisiae harboring heterozygous PMC1 deletion mutant assessed as sensitivity by measuring ratio of control intensity to treatment intensity by chemogenomic screening analysis relative to control; type: functional
[38] = tested on: Saccharomyces cerevisiae; assay: Antifungal activity against Saccharomyces cerevisiae harboring heterozygous RPC19 deletion mutant assessed as sensitivity by measuring ratio of control intensity to treatment intensity by chemogenomic screening analysis relative to control; type: functional
[39] = tested on: Saccharomyces cerevisiae; assay: Antifungal activity against Saccharomyces cerevisiae harboring heterozygous YPR136C deletion mutant assessed as sensitivity by measuring ratio of control intensity to treatment intensity by chemogenomic screening analysis relative to control; type: functional
[40] = tested on: Saccharomyces cerevisiae; assay: Antifungal activity against Saccharomyces cerevisiae harboring heterozygousYDL144C deletion mutant assessed as sensitivity by measuring ratio of control intensity to treatment intensity by chemogenomic screening analysis relative to control; type: functional
[41] = tested on: Saccharomyces cerevisiae; assay: Antifungal activity against Saccharomyces cerevisiae harboring heterozygous ENP1 deletion mutant assessed as sensitivity by measuring ratio of control intensity to treatment intensity by chemogenomic screening analysis relative to control; type: functional
[42] = tested on: Saccharomyces cerevisiae; assay: Antifungal activity against Saccharomyces cerevisiae harboring heterozygous HYP2 deletion mutant assessed as sensitivity by measuring ratio of control intensity to treatment intensity by chemogenomic screening analysis relative to control; type: functional
[43] = tested on: Saccharomyces cerevisiae; assay: Antifungal activity against Saccharomyces cerevisiae harboring heterozygous UTP14 deletion mutant assessed as sensitivity by measuring ratio of control intensity to treatment intensity by chemogenomic screening analysis relative to control; type: functional

OC(Cn1cncn1)(Cn1cncn1)c1ccc(F)cc1F [FLUCONAZOLE]
inhibition (INH) [1]: 15%
Activity [2]: >50%
inhibition (INH) [3]: 10%
inhibition (INH) [4]: 20%
inhibition (INH) [5]: 6%
inhibition (INH) [6]: 11%
inhibition (INH) [7]: 4%
inhibition (INH) [8]: 7%
inhibition (INH) [9]: 6%
IC50 [10]: > 100 µM
inhibition (INH) [11]: 21%
inhibition (INH) [12]: 13%

CC(C1C2CC3CC(C2)CC1C3)N(C)CC(O)(Cn1cncn1)c1ccc(F)cc1F.Cl (stereo not drawn)
Activity [13]: Active
Activity [14]: Active
Activity [15]: Active
IC50 [16]: 2.2 µM
inhibition (INH) [1]: 100%
Activity [17]: Active
Activity [18]: Active
Activity [19]: Active
inhibition (INH) [3]: 100%
inhibition (INH) [4]: 98%
Activity [20]: Active
inhibition (INH) [5]: 32%
log2(ratio) [21]: -4.65
inhibition (INH) [6]: 99%
Activity [22]: Active
log2(ratio) [23]: -6.54
Activity [24]: Active
Activity [25]: Active
Activity [26]: Active
Activity [27]: Active
IC50 [28]: 20.4 µM
inhibition (INH) [7]: 100%
inhibition (INH) [8]: 100%
Activity [29]: Active
log2(ratio) [30]: -6.48
Activity [31]: Active
Activity [32]: Active
Activity [33]: Active
inhibition (INH) [9]: 10%
inhibition (INH) [11]: 42%
Activity [34]: Active
Activity [35]: Active
Activity [36]: Active
log2(ratio) [37]: -4.67
log2(ratio) [38]: -4.18
inhibition (INH) [12]: 93%

CN(CCc1ccccc1)CC(O)(Cn1cncn1)c1ccc(F)cc1F.Cl (stereo not drawn)
log2(ratio) [39]: -3.12
inhibition (INH) [1]: 19%
inhibition (INH) [3]: 32%
inhibition (INH) [4]: 1%
inhibition (INH) [5]: 15%
inhibition (INH) [6]: 8%
inhibition (INH) [7]: 14%
inhibition (INH) [8]: 6%
inhibition (INH) [9]: 15%
log2(ratio) [40]: -4.93
log2(ratio) [41]: -2.17
inhibition (INH) [11]: 10%
log2(ratio) [42]: -2.45
log2(ratio) [43]: -5.53
inhibition (INH) [12]: 0%
